{"source": "ChEMBL document CHEMBL4196022", "about": "“Alkynyl-containing phenylthiazoles: Systemically active antibacterial agents effective against methicillin-resistant Staphylococcus aureus (MRSA)” (Eur J Med Chem, 2018)", "key": {"[1]": {"system": "Staphylococcus aureus", "assay": "Antibacterial activity against methicillin-resistant Staphylococcus aureus NRS107 after 20 hrs by broth microdilution assay", "type": "functional", "details": "NRS107, 20 h", "in_short": "(§1)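 Broth microdilution per CLSI in cation-adjusted Mueller Hinton broth. Compounds serially diluted, in triplicate. Incubation at 37 °C for at least 20 hours. MIC taken as the lowest concentration with no visible bacterial growth.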"}, "[2]": {"system": "Staphylococcus aureus", "assay": "Bactericidal activity against methicillin-resistant Staphylococcus aureus USA300 up to 18 hrs by broth microdilution assay", "type": "functional", "details": "USA300, 18 h, read-out: MBC99.9"}, "[3]": {"system": "Staphylococcus aureus", "assay": "Bactericidal activity against methicillin-resistant Staphylococcus aureus NRS107 up to 18 hrs by broth microdilution assay", "type": "functional", "details": "NRS107, 18 h, read-out: MBC99.9"}, "[4]": {"system": "Staphylococcus aureus", "assay": "Bactericidal activity against methicillin-resistant Staphylococcus aureus NRS119 up to 18 hrs by broth microdilution assay", "type": "functional", "details": "NRS119, 18 h, read-out: MBC99.9"}, "[5]": {"system": "Staphylococcus aureus", "assay": "Antibacterial activity against methicillin-resistant Staphylococcus aureus NRS123 (USA400) after 20 hrs by broth microdilution assay", "type": "functional", "in_short": "as §1"}, "[6]": {"system": "Staphylococcus aureus", "assay": "Antibacterial activity against vancomycin-resistant Staphylococcus aureus VRS10 after 20 hrs by broth microdilution assay", "type": "functional", "details": "VRS10, 20 h", "in_short": "as §1"}, "[7]": {"system": "Staphylococcus aureus", "assay": "Antibacterial activity against vancomycin-resistant Staphylococcus aureus VRS11a after 20 hrs by broth microdilution assay", "type": "functional", "in_short": "as §1"}, "[8]": {"system": "Staphylococcus aureus", "assay": "Bactericidal activity against methicillin resistant vancomycin-resistant Staphylococcus aureus VRS11a up to 18 hrs by broth microdilution assay", "type": "functional", "details": "read-out: MBC99.9"}, "[9]": {"system": "Staphylococcus aureus", "assay": "Bactericidal activity against methicillin resistant vancomycin-resistant Staphylococcus aureus VRS12 up to 18 hrs by broth microdilution assay", "type": "functional", "details": "VRS12, 18 h, read-out: MBC99.9", "in_short": "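MBC set up from the MIC plates. Aliquots from wells with no growth spotted onto tryptic soy agar and incubated at 37 °C for at least 18 hours. MBC taken as the lowest concentration giving 99.9% inhibition of bacterial growth.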"}, "[10]": {"system": "Staphylococcus aureus", "assay": "Ratio of MBC to MIC for methicillin-resistant Staphylococcus aureus USA300", "type": "functional", "in_short": "(§2)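 MBC/MIC ratio. […] MBC by plating no-growth wells onto tryptic soy agar at 37 °C for at least 18 h; taken as the concentration giving 99.9% growth inhibition.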"}, "[11]": {"system": "Staphylococcus aureus", "assay": "Ratio of MBC to MIC for methicillin-resistant Staphylococcus aureus NRS107", "type": "functional", "in_short": "as §2"}, "[12]": {"system": "Staphylococcus aureus", "assay": "Ratio of MBC to MIC for methicillin-resistant Staphylococcus aureus NRS123 (USA400)", "type": "functional", "in_short": "as §2"}, "[13]": {"system": "Staphylococcus aureus", "assay": "Ratio of MBC to MIC for vancomycin-resistant Staphylococcus aureus VRS11a", "type": "functional", "in_short": "as §2"}, "[14]": {"system": "Staphylococcus aureus", "assay": "Ratio of MBC to MIC for vancomycin-resistant Staphylococcus aureus VRS12", "type": "functional", "in_short": "as §2"}, "[15]": {"system": "Staphylococcus aureus", "assay": "Bactericidal activity against methicillin-resistant Staphylococcus aureus NRS123 (USA400) at 4 times MIC after 24 hrs by time kill assay", "type": "functional, organism-based"}, "[16]": {"system": "HRT-18 cell line", "assay": "Cytotoxicity against human HRT18 cells assessed as reduction in cell viability up to 32 ug/ml after 2 hrs by MTS assay", "type": "cell-based", "details": "hrt-18, 2 h"}, "[17]": {"biological_target": "T1, Undecaprenyl-diphosphatase (Escherichia coli (strain K12), UniProt P60932)", "T1 sequence (P60932 whole entry)": "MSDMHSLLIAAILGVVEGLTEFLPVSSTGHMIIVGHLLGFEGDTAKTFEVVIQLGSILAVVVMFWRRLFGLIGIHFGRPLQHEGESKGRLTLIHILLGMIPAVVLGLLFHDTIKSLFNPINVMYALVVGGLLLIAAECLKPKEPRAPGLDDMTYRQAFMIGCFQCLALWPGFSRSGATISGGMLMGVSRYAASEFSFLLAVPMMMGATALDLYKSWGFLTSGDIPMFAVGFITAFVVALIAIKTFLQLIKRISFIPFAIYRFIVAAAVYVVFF", "assay": "Inhibition of Escherichia coli UPPP expressed in Escherichia coli C41(DE3) using FPP as substrate preincubated for 15 mins followed by substrate addition measured after 20 mins by malachite green assay"}, "[18]": {"assay": "Induction of proton motive force collapse in Escherichia coli inverted membrane vesicle in presence of succinate/O2-driven PMF generation system by ACMA-based fluorescence assay", "type": "functional, cell membranes", "in_short": "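E. coli inverted membrane vesicles had proton motive force generated either by ATP or by succinate/O2. PMF collapse was followed as a dose response to give EC50, with CCCP as the reference uncoupler.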"}, "[19]": {"assay": "Apparent permeability from apical to basolateral side in human Caco2 cells at 10 uM after 60 mins by LC-MS/MS analysis", "type": "ADME, cell-based", "details": "caco-2, 1 h", "in_short": "(§3)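 Caco-2 monolayers were seeded at 1 × 10^5 cells/cm2 and differentiated for three weeks. Test article was at 10 μM (1% DMSO) in HBSS-MES pH 6.5 or HBSS-HEPES pH 7.4 and added to the donor side. Incubation ran 60 min (A→B) or 40 min (B→A), and receiver buffer was analysed by LC/MS/MS. Lucifer yellow and fluorescein checked monolayer integrity. Efflux ratio = Papp(B→A)/Papp(A→B).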"}, "[20]": {"assay": "Apparent permeability from basolateral to apical side in human Caco2 cells at 10 uM after 60 mins by LC-MS/MS analysis", "type": "ADME, cell-based", "details": "caco-2, 1 h"}, "[21]": {"assay": "Efflux ratio of apparent permeability in human Caco2 cells at 10 uM after 60 mins by LC-MS/MS analysis", "type": "ADME, cell-based", "details": "caco-2, 1 h", "in_short": "as §3"}, "[22]": {"assay": "Half life in human liver microsomes at 0.1 uM preincubated for 5 mins followed by NDAPH addition measured up to 60 mins by HPLC-MS/MS analysis", "details": "1 h"}, "[23]": {"system": "Rattus norvegicus", "assay": "Volume of distribution at steady state in Sprague-Dawley rat at 2 uM administered as single iv bolus dose by LC-MS/MS analysis", "type": "ADME, organism-based", "details": "in vivo", "in_short": "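Male naïve Sprague-Dawley rats (three animals) received an IV bolus of a 2 μM solution. EDTA-K2 blood was sampled over 12 h post dose. Plasma was protein-precipitated with acetonitrile and quantified by LC/MS/MS. Parameters came from two-compartmental pharmacokinetic analysis.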"}, "[24]": {"system": "Staphylococcus aureus", "assay": "Antibacterial activity against methicillin-resistant Staphylococcus aureus USA300 in Balb/c mouse skin infection model assessed as reduction in bacterial burden in wounded skin area at 2% administered topically twice daily for 5 consecutive days measured 12 hrs post last dose relative to control", "type": "functional", "set-up": "scale not given: the % may be the effect or the level left", "in_short": "(§4)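 Female Balb/c mice, 8 weeks old, n=5 per group. Intradermal injection of 40 μL of 1.32×10^9 CFU/mL USA300; a wound formed by ~66 h. Treated topically with a 2% suspension in petroleum jelly twice daily for 5 days; the vehicle group served as control. Wounds excised 12 h after the last dose, homogenized in PBS and plated on mannitol salt agar; sites also observed for redness and swelling.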"}, "[25]": {"system": "Staphylococcus aureus", "assay": "Antibacterial activity against methicillin-resistant Staphylococcus aureus USA300 in neutropenic Balb/c mouse thigh infection model assessed as reduction in bacterial burden in thigh at 20 mg/kg, ip administered twice at 2 and 12 hrs post infection and measured at 24 hrs post infection relative to control", "type": "functional", "set-up": "scale not given: the % may be the effect or the level left", "in_short": "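Female BALB/c mice, 6–8 weeks old, n=5, made neutropenic with i.p. cyclophosphamide 150 and 100 mg/kg on days −4 and −1. Right thigh injected with 100 μL of 5.35×10^7 CFU/mL USA300. […] Thighs harvested at 24 h and counted as CFU/g on mannitol salt agar.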"}, "[26]": {"system": "Mus musculus", "assay": "Induction of inflammation in Balb/c mouse infected with methicillin-resistant Staphylococcus aureus USA300 assessed as swelling around wounded skin area at 2% administered topically twice daily for 5 consecutive days measured 12 hrs post last dose", "type": "organism-based", "details": "in vivo, topical_or_ocular", "in_short": "as §4"}}, "note": "Calls of active or inactive are those of the source. No cut-off for these calls is given here.", "data": [{"smiles": "C/C(=N\\NC(=N)N)c1sc(-c2ccc(C#CC3CC3)cc2)nc1C", "values": [{"measurement": "MIC", "setting": "[1]", "result": 2, "unit": "µg/mL"}, {"measurement": "MBC", "setting": "[2]", "result": 4, "unit": "µg/mL"}, {"measurement": "MBC", "setting": "[3]", "result": 2, "unit": "µg/mL"}, {"measurement": "MBC", "setting": "[4]", "result": 2, "unit": "µg/mL"}, {"measurement": "MIC", "setting": "[5]", "result": 2, "unit": "µg/mL"}, {"measurement": "MIC", "setting": "[6]", "result": 2, "unit": "µg/mL"}, {"measurement": "MIC", "setting": "[7]", "result": 2, "unit": "µg/mL"}, {"measurement": "MBC", "setting": "[8]", "result": 2, "unit": "µg/mL"}, {"measurement": "MBC", "setting": "[9]", "result": 2, "unit": "µg/mL"}, {"measurement": "Ratio", "setting": "[10]", "result": "<=3"}, {"measurement": "Ratio", "setting": "[11]", "result": "<=3"}, {"measurement": "Ratio", "setting": "[12]", "result": "<=3"}, {"measurement": "Ratio", "setting": "[13]", "result": "<=3"}, {"measurement": "Ratio", "setting": "[14]", "result": "<=3"}, {"measurement": "Activity", "setting": "[15]", "result": "Active"}, {"measurement": "Activity", "setting": "[16]", "result": "Non-Toxic"}, {"measurement": "IC50", "setting": "[17]", "result": 8.1, "unit": "µM"}, {"measurement": "EC50", "setting": "[18]", "result": 28, "unit": "µM"}, {"measurement": "Papp", "setting": "[19]", "result": 0.05, "unit": "×10⁻⁶ cm/s"}, {"measurement": "Papp", "setting": "[20]", "result": 0.35, "unit": "×10⁻⁶ cm/s"}, {"measurement": "Ratio", "setting": "[21]", "result": 69}, {"measurement": "t1/2", "setting": "[22]", "result": 4.87, "unit": "h"}, {"measurement": "Vdss", "setting": "[23]", "result": 5.51, "unit": "L"}, {"measurement": "Activity", "setting": "[24]", "result": 73, "unit": "%"}, {"measurement": "Activity", "setting": "[25]", "result": 77, "unit": "%"}, {"measurement": "Activity", "setting": "[26]", "result": "Non-Toxic"}]}]}
